Source: ChEMBL document CHEMBL1821649, “Synthesis, characterization of some benzazoles bearing pyridine moiety: search for novel anticancer agents” (2011)

Columns and labels:
Type in all cases: functional
MDA-MB-231 = assay: Antitumor activity against human MDA-MB-231 cells after 48 hrs by SRB assay; settings: MDA-MB-231, 48 h; for CC50: read-out: LC50 (the source's name)
Outline: (§1)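 NCI-60 human tumour cell panel run under the National Cancer Institute Drug Evaluation Branch protocol. Compounds passing a single-dose prescreen were retested on all lines at five 10-fold dilutions. Growth was expressed as percent growth of treated cells. Response parameters were GI50 (molar concentration giving 50% growth inhibition), TGI (total growth inhibition) and LC50 (median lethal concentration).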

NCI-H23 = assay: Antitumor activity against human NCI-H23 cells after 48 hrs by SRB assay; settings: NCI-H23, 48 h; outline: as §1
CCRF-CEM = assay: Antitumor activity against human CCRF-CEM cells after 48 hrs by SRB assay; outline: as §1
MDA-MB-435 = assay: Antitumor activity against human MDA-MB-435 cells after 48 hrs by SRB assay; settings: MDA-MB-435, 48 h; outline: as §1
SK-MEL-5 = assay: Antitumor activity against human SK-MEL-5 cells after 48 hrs by SRB assay; settings: SK-MEL-5, 48 h; outline: as §1
LOX IMVI = assay: Antitumor activity against human LOXIMVI cells after 48 hrs by SRB assay; settings: for CC50: read-out: LC50 (the source's name); outline: as §1
MCF7 = assay: Antitumor activity against human MCF7 cells after 48 hrs by SRB assay; settings: MCF7, 48 h; for CC50: read-out: LC50 (the source's name); outline: as §1
ACHN = assay: Antitumor activity against human ACHN cells after 48 hrs by SRB assay; settings: for CC50: read-out: LC50 (the source's name); outline: as §1
MDA-MB-468 = assay: Antitumor activity against human MDA-MB-468 cells after 48 hrs by SRB assay; settings: MDA-MB-468, 48 h; for CC50: read-out: LC50 (the source's name); outline: as §1
K562 = assay: Antitumor activity against human K562 cells after 48 hrs by SRB assay; settings: K562, 48 h; outline: as §1
NCI-H322M = assay: Antitumor activity against human NCI-H322M cells after 48 hrs by SRB assay; settings: for CC50: read-out: LC50 (the source's name); outline: as §1
CAKI-1 = assay: Antitumor activity against human Caki1 cells after 48 hrs by SRB assay; settings: CAKI-1, 48 h; for CC50: read-out: LC50 (the source's name); outline: as §1
SW-620 = assay: Antitumor activity against human SW620 cells after 48 hrs by SRB assay; settings: SW-620, 48 h; for CC50: read-out: LC50 (the source's name)
Outline: (§2)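 NCI-60 human cancer cell line panel run under the NCI Drug Evaluation Branch protocol. Compounds were first screened at a single dose. Those meeting preset inhibition thresholds were retested at five 10-fold dilutions. Output was percent growth of treated cells, given as % growth inhibition. GI50, TGI and LC50 values were derived from the five-dose data.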

HOP-92 = assay: Antitumor activity against human HOP92 cells after 48 hrs by SRB assay; settings: HOP-92, 48 h; outline: as §1
NCI/ADR-RES = assay: Antitumor activity against human NCI/ADR-RES cells after 48 hrs by SRB assay; settings: for CC50: read-out: LC50 (the source's name); outline: as §1
MOLT-4 = assay: Antitumor activity against human MOLT4 cells after 48 hrs by SRB assay; settings: MOLT-4, 48 h; outline: as §1
HCT-116 = assay: Antitumor activity against human HCT116 cells after 48 hrs by SRB assay; settings: HCT-116, 48 h; for CC50: read-out: LC50 (the source's name); outline: as §1
Malme-3M = assay: Antitumor activity against human MALME-3M cells after 48 hrs by SRB assay; outline: as §1
OVCAR-5 = assay: Antitumor activity against human OVCAR5 cells after 48 hrs by SRB assay; settings: OVCAR-5, 48 h; for CC50: read-out: LC50 (the source's name); outline: as §1
RPMI-8226 = assay: Antitumor activity against human RPMI8226 cells after 48 hrs by SRB assay; settings: RPMI-8226, 48 h; for CC50: read-out: LC50 (the source's name); outline: as §1
SN12C = assay: Antitumor activity against human SN12C cells after 48 hrs by SRB assay; settings: for CC50: read-out: LC50 (the source's name); outline: as §1
SNB-75 = assay: Antitumor activity against human SNB75 cells after 48 hrs by SRB assay; settings: SNB-75, 48 h; outline: as §1
SR = assay: Antitumor activity against human SR cells after 48 hrs by SRB assay; outline: as §1
U-251 = assay: Antitumor activity against human U251 cells after 48 hrs by SRB assay; settings: U-251, 48 h; for CC50: read-out: LC50 (the source's name); outline: as §2
PC-3 = assay: Antitumor activity against human PC3 cells after 48 hrs by SRB assay; settings: PC-3, 48 h; outline: as §1

## Cc1cc2nc(-c3c(N)ncc(C#N)c3-c3ccc(Cl)cc3)[nH]c2cc1C
MDA-MB-231
  GI50: 10.5 µM
  TGI: 44.2 µM
  CC50: > 100 µM
NCI-H23
  GI50: 8.1 µM
  LC50: 99.7 µM
  TGI: 30.7 µM
CCRF-CEM
  GI50: 24.6 µM
  LC50: > 100 µM
  TGI: > 100 µM
MDA-MB-435
  GI50: 2620 nM
  LC50 (median lethal concentration): > 100 µM
  TGI: > 100 µM
SK-MEL-5
  GI50: 10 µM
  LC50: > 100 µM
  TGI: 33.4 µM
LOX IMVI
  GI50: 5.83 µM
  TGI: 26 µM
  CC50: 80.7 µM
MCF7
  GI50: 9.34 µM
  TGI: > 100 µM
  CC50: > 100 µM
ACHN
  GI50: 11.1 µM
  TGI: > 100 µM
  CC50: > 100 µM
MDA-MB-468
  GI50: 12.4 µM
  TGI: 51.5 µM
  CC50: > 100 µM
K562
  GI50: 31.5 µM
  LC50: > 100 µM
  TGI: > 100 µM
NCI-H322M
  GI50: 27.7 µM
  TGI: > 100 µM
  CC50: > 100 µM
CAKI-1
  GI50: 12.1 µM
  TGI: > 100 µM
  CC50: > 100 µM
SW-620
  GI50: 32.4 µM
  TGI: > 100 µM
  CC50: > 100 µM
HOP-92
  GI50: 275 nM
  LC50: 44.2 µM
  TGI: 5.23 µM
NCI/ADR-RES
  GI50: 15.7 µM
  TGI: > 100 µM
  CC50: > 100 µM
MOLT-4
  GI50: 100 µM
  LC50: > 100 µM
  TGI: > 100 µM
HCT-116
  GI50: 3.47 µM
  TGI: 19.7 µM
  CC50: 66.3 µM
Malme-3M
  GI50: 14.5 µM
  LC50: > 100 µM
  TGI: 78.8 µM
OVCAR-5
  GI50: 14.7 µM
  TGI: > 100 µM
  CC50: > 100 µM
RPMI-8226
  GI50: 5.55 µM
  TGI: > 100 µM
  CC50: > 100 µM
SN12C
  GI50: 31 µM
  TGI: > 100 µM
  CC50: > 100 µM
SNB-75
  GI50: 12.9 µM
  LC50: 81.3 µM
  TGI: 32.4 µM
SR
  GI50: 28.7 µM
  LC50 (median lethal concentration): > 100 µM
  TGI: > 100 µM
U-251
  GI50: 5.48 µM
  TGI: 21.4 µM
  CC50: 66.2 µM

## COc1ccc(-c2c(C#N)cnc(N)c2-c2nc3cc(C)c(C)cc3[nH]2)cc1
MDA-MB-231
  GI50: 8.28 µM
  TGI: > 100 µM
  CC50: > 100 µM
NCI-H23
  GI50: 5.37 µM
  LC50: > 100 µM
  TGI: 33.3 µM
CCRF-CEM
  GI50: 25.6 µM
  LC50: > 100 µM
  TGI: > 100 µM
MDA-MB-435
  GI50: 1950 nM
  LC50 (median lethal concentration): 100 µM
  TGI: 5.39 µM
SK-MEL-5
  GI50: 8.78 µM
  LC50: > 100 µM
  TGI: > 100 µM
LOX IMVI
  GI50: 5.74 µM
  TGI: > 100 µM
  CC50: > 100 µM
MCF7
  GI50: 6.34 µM
  TGI: > 100 µM
  CC50: > 100 µM
ACHN
  GI50: 3.98 µM
  TGI: > 100 µM
  CC50: > 100 µM
MDA-MB-468
  GI50: 6.22 µM
  TGI: 23.1 µM
  CC50: 68 µM
K562
  GI50: 6.03 µM
  LC50: > 100 µM
  TGI: > 100 µM
PC-3
  GI50: 8.86 µM
NCI-H322M
  GI50: 15.5 µM
  TGI: > 100 µM
  CC50: > 100 µM
CAKI-1
  GI50: 14.6 µM
  TGI: > 100 µM
  CC50: > 100 µM
SW-620
  GI50: 6.76 µM
  TGI: > 100 µM
  CC50: > 100 µM
HOP-92
  GI50: 2650 nM
  LC50: > 100 µM
  TGI: 16.3 µM
NCI/ADR-RES
  GI50: 6.84 µM
  TGI: > 100 µM
  CC50: > 100 µM
MOLT-4
  GI50: > 100 µM
  LC50: > 100 µM
  TGI: > 100 µM
HCT-116
  GI50: 4.63 µM
  TGI: > 100 µM
  CC50: > 100 µM
Malme-3M
  GI50: 6 µM
  LC50: > 100 µM
  TGI: 48.3 µM
OVCAR-5
  GI50: 52.4 µM
  TGI: > 100 µM
  CC50: > 100 µM
RPMI-8226
  GI50: 32.5 µM
  TGI: > 100 µM
  CC50: > 100 µM
SN12C
  GI50: 25.4 µM
  TGI: > 100 µM
  CC50: > 100 µM
SNB-75
  GI50: 2.36 µM
  LC50: 32.4 µM
  TGI: 8.19 µM
SR
  GI50: 5.64 µM
  LC50 (median lethal concentration): > 100 µM
  TGI: > 100 µM
U-251
  GI50: 3.65 µM
  TGI: 12.7 µM
  CC50: 53.9 µM
